Measurements from different studies.
Compare with care: the assays were run in different laboratories.
Target: Calcium/calmodulin-dependent protein kinase type II subunit gamma (CAMK2G, Homo sapiens, UniProt Q13555)

SMILES	observed	technique	tested at	remaining binding
C[C@@H]1CN(c2cc(-c3n[nH]c4ccc(OC5(C)CC5)cc34)ncn2)C[C@H](C)O1	cell-free assay	competition with immobilised ligand	0.1 µM	100%
CN(C)c1nccc(-c2cnc3ncccn23)n1	binding	–	1 µM	100%
O=C(N1CCS(=O)(=O)CC1)N1C[C@H](c2ccc(OC(F)(F)F)cc2)C[C@H](c2nc(C3CC3)no2)C1	cell-free assay	competition with immobilised ligand	1 µM	100%
F[C@@H]1CCN(c2nccc(-c3cnn4ncccc34)n2)C1	binding	–	1 µM	100%
O=C(O)[C@H]1[C@H](Cn2nnc3ccccc3c2=O)CC[C@@H]1C(=O)c1ccc(OCCC2CCOCC2)cc1	cell-free assay	competition with immobilised ligand	1 µM	90%
O=C(c1ccc(Nc2nccc(-c3cc4ccccc4s3)n2)cc1)N1CCC(N2CCCC2)CC1	binding	competition with immobilised ligand	1 µM	81%
COc1ccnn2ncc(-c3ccnc(N(C)C)n3)c12	binding	–	1 µM	100%
CCCOc1ccc([C@H]2[C@H](C(=O)O)[C@@H](c3ccc4c(c3)OCO4)CN2CC(=O)Nc2c(CC)cccc2CC)cc1	cell-free assay	competition with immobilised ligand	1 µM	95%
O=C(NCCCN1CCOCC1)c1ccc(Nc2ncc(Cl)c(-c3ccc(Cl)s3)n2)cc1	binding	competition with immobilised ligand	1 µM	77%
O=C(NCC1CCOCC1)c1n[nH]cc1NC(=O)c1c(F)cccc1F	binding	competition with immobilised ligand	1 µM	88%
CN(CCCC(F)(F)F)c1nccc(-c2cnn3ncccc23)n1	binding	–	1 µM	100%
COc1cc(-c2cn(C3CCc4ccccc4N(CC(F)(F)F)C3=O)nn2)ccc1-n1ccc(C)n1 (centres unmarked)	cell-free assay	competition with immobilised ligand	1 µM	100%
O=C(c1ccc(Nc2ncc(Cl)c(-c3ccc(Cl)s3)n2)cc1)N1CCC(N2CCCC2)CC1	binding	competition with immobilised ligand	1 µM	80%
CN(C)c1ncc(F)c(-c2cnn3ncccc23)n1	binding	–	1 µM	90%
Nc1ncc2c(n1)-c1c([nH]c3ccc(C#CC4CC4)cc13)CCCC2	binding	competition with immobilised ligand	1 µM	100%
C[C@@H](c1ccc(-n2cnc3c(N)ncnc32)cc1)N1CCc2nn(C)c(Cc3ccccc3)c2C1=O	binding	competition with immobilised ligand	0.1 µM	94%
CN(C)c1nccc(-c2cnn3ncccc23)n1	binding	–	1 µM	100%
C=CC(=O)N1CCC(C(=O)NCC(=O)N2CCN(c3nc(-c4cnc(N)nc4C(F)F)nc(N4CCOCC4)n3)CC2)CC1	binding	competition with immobilised ligand	1 µM	100%
FC(F)(F)c1ccc2c(c1)nc(-c1cccnc1)n2C1CC1	cell-free assay	competition with immobilised ligand	1 µM	100%
COc1cnc(Nc2cccc(S(N)(=O)=O)c2)nc1N1CCN(c2ccccc2)CC1	binding	competition with immobilised ligand	1 µM	94%
